Screening results (PubChem BioAssay)
Compounds with a hit are over-represented: about 3% of the library has one in this group of screens.
PfHsp90 set2 = growth inhibition of PfHsp90-expressing yeast, primary screen, antimalarial PfHsp90 inhibitor project, S. cerevisiae, BacTiter-Glo luminescence, single point, set 2 | actives 0.32% (n = 310,000) | AID 504621, 2011 | inhibition, % at 9.4 µM | BacTiter-Glo ATP, 48 h; yeast lacking PDR1 and PDR3 efflux regulators;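 active means every replicate shows inhibition above about 80%, whatever the replicate mean, limit read from the data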;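 further: 0% = DMSO neutral controls and 100% = 20 µM radicicol positive controls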
T cruzi inh = inhibitors of intracellular T. cruzi growth, primary screen, luminescence, NIH3T3 host cells; T. cruzi beta-gal in NIH3T3, 90 h; inhibition, % (no concentration beside the values); actives 1.4% (n = 300,000);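 active means mean inhibition across valid replicates above about 55%, limit read from the data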;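 further: signal also drops with host cell toxicity which is not excluded here; 0% = plate median of DMSO wells and 100% = zero luminescence signal; higher percent means less beta-gal luminescence so fewer parasites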
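Material: NIH/3T3 host cells with β-galactosidase reporter T. cruzi; Input: 5,000 host fibroblasts per well; Medium: DMEM, 2% fetal bovine serum; Compound: 50 nL DMSO compound solution per well; Schedule: 3 h host attachment, then at least 90 h co-culture; Detection: luminescent β-galactosidase signal after 60 min lysis.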
Glyco luc inh = increase of ERlucT glycosylation luciferase signal, primary screen, N-linked glycosylation inhibitor project, D54 ERlucT cells, luminescence, set 2; D54 ERlucT glycosylation luciferase reporter, 24 h; percent of 100 nM tunicamycin response; reporter increase, % at 12.5 µM; actives 0.23% (n = 360,000);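 active means mean luciferase reporter signal, scaled so untreated is 0 and the glycosylation-blocking control 100, at or above a set limit in every replicate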;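 further: luciferase carries N-glycosylation sites so blocking glycosylation raises the light; 0% = median of neutral control wells and 100% = median of 100 nM tunicamycin wells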
CaV13 ICDI inh = Primary screen for inhibitors of IQ motif and Ca2+-dependent inactivation inhibitor domain binding in CACNA1D, Förster resonance energy transfer in living cells, …; HEK cells, CFP/YFP FRET ICDI-IQ, plate reader, 10 min; percent FRET-ratio fall versus neutral wells; inhibition, % at 12.3 µM; actives 0.098% (n = 340,000); AID 743397;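 active means mean replicate inhibition of at least 30% and at least 1% of replicates passing that level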;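 further: 0% = median of the neutral control wells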
PvdQ inh = P. aeruginosa PvdQ acylase inhibitors, primary screen, biochemical, fluorescence, plate reader and imaging, single point | PvdQ acylase [Pseudomonas aeruginosa LESB58] | purified PvdQ acylase | inhibition, % at 10 µM | actives 0.063% (n = 340,000); in the data active means inhibition above about 30%, passing the limit was not always enough;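 further: 0% = vehicle neutral wells and 100% = reference inhibitor wells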
HSF1 activator = HSF-1 activators, primary screen, NIH3T3-HGL cells, MG132 stress, luminescence, single point; activation, % at 9 µM; AID 504408, 2011; NIH3T3-HGL HSF-1 luciferase reporter, 8 h; 100% = twice DMSO control signal; actives 1.7% (n = 300,000);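 active means mean replicate activation of at least 50% with a set share of replicates each reaching 50%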;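 further: 0% = median of the neutral control wells and 100% = twice that signal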
Starred values were filed as active, the others as inactive.

COc1cc(Cl)ccc1OCc1cc(C(=O)N2C[C@@H]3CCC[C@H]2C3)no1 was read as PfHsp90 set2 -2, T cruzi inh 7, Glyco luc inh -2, CaV13 ICDI inh -4, PvdQ inh -5 and HSF1 activator 56*.
`CCCCOCCCNC(=O)C[C@H]1C[C@@]2(C(=O)OC)C(=C[C@H](COCc3ccccc3)O[C@@H]2C)N(CCC2=CCCCC2)C1=O` gave CaV13 ICDI inh -7.
`Cc1ccc2[nH]c3ccccc3c(=O)c2c1` gave PfHsp90 set2 36, T cruzi inh 9, Glyco luc inh 4, CaV13 ICDI inh 34*, PvdQ inh -18 and HSF1 activator 47.
`CN(c1ccccc1)S(=O)(=O)c1ccc(C(=O)Nc2nnc(C3CC3)o2)cc1` gave PfHsp90 set2 -3, T cruzi inh inconclusive, Glyco luc inh 1, CaV13 ICDI inh -20, PvdQ inh 2 and HSF1 activator -9.
For COc1cc(C(=O)Nc2nc(-c3ccc(F)cc3)cs2)ccc1OCC(=O)N1CCOCC1 the results were PfHsp90 set2 2, T cruzi inh 60*, Glyco luc inh 0, CaV13 ICDI inh 1, PvdQ inh -6 and HSF1 activator 29.
C[C@H](CO)N1C[C@H](C)[C@@H](CN(C)C(=O)Nc2ccnc(N3CCOCC3)c2)OCc2cn(nn2)CCCC1=O was read as CaV13 ICDI inh -6.
`CCOC(=O)c1ccc(NC(=O)Nc2nncs2)cc1` gave Glyco luc inh 6 and CaV13 ICDI inh -9.
Cc1ccc(S(=O)(=O)N2c3ccccc3-c3c(ssc3=S)C2(C)C)cc1 was read as PfHsp90 set2 28, T cruzi inh 55*, Glyco luc inh -9, CaV13 ICDI inh -5, PvdQ inh -8 and HSF1 activator -2.
For CCN(CC)C(=O)c1cccc(-c2csc(C(O)c3cccc(OC)c3)n2)c1 (centres undefined) the results were Glyco luc inh -2 and CaV13 ICDI inh -4.
Screening COC(=O)c1ccc2nc(Nc3nc4ccc(F)cc4s3)sc2c1 returned PfHsp90 set2 -23, T cruzi inh -18, Glyco luc inh -14, CaV13 ICDI inh -6, PvdQ inh 0 and HSF1 activator -91.
Screening C[C@@H](c1ccccc1)N1C[C@H](COCc2ccccc2)Oc2cc(N3CCC[C@@H]3CO)ccc2S1(=O)=O returned CaV13 ICDI inh -9.
NC(=O)c1c(N)[nH]c(C(=O)c2ccccc2)c1-c1ccc(Br)cc1 was read as CaV13 ICDI inh -15.
COCCCn1c(SCc2ccccc2)nc2cc(OC)c(OC)cc2c1=N was read as T cruzi inh 56*, Glyco luc inh -3, CaV13 ICDI inh -9, PvdQ inh -14 and HSF1 activator 11.
For COc1ccc(-c2cc(-c3ccc(O)cc3)nc(N)c2C#N)cc1OC the results were PfHsp90 set2 -4, T cruzi inh -8, Glyco luc inh 27*, PvdQ inh -9 and HSF1 activator 19.
Screening C[C@H]1CN([C@@H](C)CO)C(=O)c2cc(Br)cnc2O[C@H]1CN(C)Cc1ccccc1C(=O)O returned Glyco luc inh 2 and CaV13 ICDI inh -4.
For C[C@H](O)[C@@H]1C(=O)N2CCc3c([nH]c4ccccc34)[C@@H]2C[C@@H]1N(C)C(=O)OCc1ccccc1 the results were CaV13 ICDI inh -3.
For CCOC(=O)c1c(C)n(C)c2ccc(O)c(CN3CCN(C)CC3)c12 the results were PfHsp90 set2 -29, T cruzi inh 3, Glyco luc inh 4, PvdQ inh 0 and HSF1 activator 56*.
Screening CC1CCCCC1NC(=O)c1cc(Cl)nc2ccccc12 (centres undefined) returned Glyco luc inh 1 and CaV13 ICDI inh 3.
For C=CCN=C1NC(CCc2ccccc2)C(C(=O)OC)=C(C)N1Cc1ccccc1C(F)(F)F (centres undefined) the results were CaV13 ICDI inh -11.
Screening Fc1ccc(CNc2nc(-c3cccnc3)nc3ccccc23)cc1 returned PfHsp90 set2 -4, T cruzi inh 56*, Glyco luc inh 0, CaV13 ICDI inh -7, PvdQ inh 11 and HSF1 activator 12.
For O=C(Nc1ccc2oc(-c3ccccc3)nc2c1)c1cccs1 the results were PfHsp90 set2 25, T cruzi inh -3, Glyco luc inh -5, CaV13 ICDI inh -4, PvdQ inh -4 and HSF1 activator 93*.
`C=CCN=c1scc(-c2ccccc2)n1/N=C/c1ccccn1` gave PfHsp90 set2 -23, T cruzi inh -26, Glyco luc inh -11, CaV13 ICDI inh -11, PvdQ inh -9 and HSF1 activator 52*.
Screening Cc1c(NC(=O)c2ccc(-c3ccc([N+](=O)[O-])cc3Cl)o2)c(=O)n(-c2ccccc2)n1C returned PfHsp90 set2 21, T cruzi inh 56*, Glyco luc inh -1, CaV13 ICDI inh -4, PvdQ inh 2 and HSF1 activator -12.
Nc1[nH]c(C(=O)c2ccc(Br)cc2)c(-c2ccncc2)c1C(=O)NCCc1c[nH]c2ccccc12 was read as CaV13 ICDI inh -14.
`N#CCN(N=Nc1ccccc1)c1ccccc1` gave PfHsp90 set2 6, T cruzi inh 1, Glyco luc inh 3, CaV13 ICDI inh -4, PvdQ inh 75* and HSF1 activator 20.
`Oc1c(Br)cc(Br)cc1CNc1cccc2cccnc12` gave PfHsp90 set2 27, T cruzi inh 10, Glyco luc inh 18, CaV13 ICDI inh -5, PvdQ inh -3 and HSF1 activator 16.
`C=CC(=O)Nc1cccc(CN2C(=O)N(c3cc(OC)cc(OC)c3)Cc3cnc(NCCCCN(CC)CC)nc32)c1` gave PfHsp90 set2 14, Glyco luc inh -2 and PvdQ inh -7.
`Fc1ccc(F)c(C2=NNC(=Nc3ccccc3F)SC2)c1` gave PfHsp90 set2 -7, T cruzi inh -1, Glyco luc inh -7, CaV13 ICDI inh -5, PvdQ inh -23 and HSF1 activator 81*.
